{
  "source": "paper PMC9303693",
  "about": "(Journal of Clinical Pharmacology, 2022)",
  "key": {"BTK": {"tested_on": "BTK", "details": "cited from earlier work"}, "[1]": {"format": "in vivo, human", "details": "for AUC0‐inf, LS Mean / Cmax, LS Mean: ANOVA, exponentiated LSM"}, "[2]": {"details": "human, plasma; cited from earlier work"}, "human plasma [3]": {"tested_on": "human plasma", "experiment": "In vitro protein binding in human plasma", "format": "in vitro ADME", "details": "human plasma"}, "human plasma [4]": {"tested_on": "human plasma", "experiment": "Plasma protein binding in study 2 subjects", "format": "in vitro ADME", "method_in_brief": "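Severe hepatic impairment and matched control subjects received a single oral 50-mg dose of the test compound after an overnight fast. Blood (4 mL) was drawn on day 1 at 0.863, 1.75 and 6.5 h post-dose. Binding of parent and active metabolite in the plasma was assessed by ultracentrifugation to estimate the unbound fraction.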"}, "[5]": {"experiment": "Urinary excretion and renal clearance after a single 50-mg dose", "format": "in vivo, human", "details": "for mean renal clearance: ACP-5862", "method_in_brief": "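In study 2, a single oral 50-mg capsule was taken with ≈240 mL water after an overnight fast. Urine was collected predose, 0–4 h and 4–24 h post-dose and pooled per interval for each subject. Analytes were quantified by validated LC-MS/MS with deuterated internal standards over a nominal urine range of 5 to 5000 ng/mL.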"}, "[6]": {"details": "cited from earlier work"}, "[7]": {"details": "ACP-5862/acalabrutinib, study 2, Control (n = 8), arithmetic mean (SD)"}, "[8]": {"details": "ACP-5862/acalabrutinib, study 2, Severe (n = 8), arithmetic mean (SD)"}, "[9]": {"details": "ACP-5862, severe hepatic impairment vs control subjects"}, "[10]": {"details": "plasma ACP-5862, Severe vs normal hepatic function (reference)"}, "[11]": {"details": "subjects with severe hepatic impairment"}},
  "note": "Where “and” joins values, the source holds several entries; their conditions need not be identical. Equal values may be shown once. Read-outs that look alike come from different tables or passages of the source.",
  "data": [
    {"smiles": "CC#CC(=O)NCCCC(=O)c1nc(-c2ccc(C(=O)Nc3ccccn3)cc2)c2c(N)nccn12", "note": "[ACP‐5862]", "values": [
      {"measurement": "potency for BTK inactivation relative to parent acalabrutinib", "setting": "BTK", "result": "≈ 50%"},
      {"measurement": "MR:AUC0‐inf (metabolite‐to‐parent ratio)", "setting": "[1]; [7]", "result": "3.59 and 3.6 ± 0.9"},
      {"measurement": "MR:AUC0‐last (metabolite‐to‐parent ratio)", "setting": "[1]; [7]", "result": "3.1 ± 0.7"},
      {"measurement": "MR:Cmax (metabolite‐to‐parent ratio)", "setting": "[1]; [7]", "result": "1.15 and 1.1 ± 0.4"},
      {"measurement": "MR:AUC0‐last (metabolite‐to‐parent ratio)", "setting": "[1]; [8]", "result": "0.6 ± 0.4"},
      {"measurement": "MR:Cmax (metabolite‐to‐parent ratio)", "setting": "[1]; [8]", "result": "0.247 and 0.2 ± 0.1"},
      {"measurement": "geometric mean ratio for AUC", "setting": "[1]; [9]", "result": 0.9},
      {"measurement": "geometric mean ratio for Cmax", "setting": "[1]; [9]", "result": 1.01},
      {"measurement": "AUC0‐inf, LS Mean", "setting": "[1]; plasma ACP-5862, Control, n 8", "result": 817.0, "unit": "ng·h/mL"},
      {"measurement": "Cmax, LS Mean", "setting": "[1]; plasma ACP-5862, Control, n 8", "result": 166.5, "unit": "ng/mL"},
      {"measurement": "AUC0‐inf, LS Mean", "setting": "[1]; plasma ACP-5862, Severe, n 6", "result": 782.2, "unit": "ng·h/mL"},
      {"measurement": "Cmax, LS Mean", "setting": "[1]; plasma ACP-5862, Severe, n 8", "result": 168.7, "unit": "ng/mL"},
      {"measurement": "AUC0‐inf GMR: Test/Reference", "setting": "[1]; [10]", "result": 95.7, "unit": "%"},
      {"measurement": "Cmax GMR: Test/Reference", "setting": "[1]; [10]", "result": 101.4, "unit": "%"},
      {"measurement": "share of total acalabrutinib‐related material in plasma", "setting": "[2]", "result": "> 10", "unit": "%"},
      {"measurement": "in vitro protein binding", "setting": "human plasma [3]; plasma concentration 1 μM (0.482 μg/mL)", "result": 98.7, "unit": "%"},
      {"measurement": "in vitro protein binding", "setting": "human plasma [3]; plasma concentration 10 μM (4.82 μg/mL)", "result": 98.6, "unit": "%"},
      {"measurement": "mean protein binding", "setting": "human plasma [4]; healthy matched controls", "result": "≈ 98%"},
      {"measurement": "mean protein binding", "setting": "human plasma [4]; [11]", "result": "≈ 94%"},
      {"measurement": "mean renal clearance", "setting": "[5]; matched control subjects with normal hepatic function", "result": 605.3, "unit": "mL/h"},
      {"measurement": "mean renal clearance", "setting": "[5]; [11]", "result": 692.6, "unit": "mL/h"},
      {"measurement": "amount of the metabolite excreted in urine", "setting": "[5]; ACP-5862 after 50-mg acalabrutinib, subjects with severe hepatic impairment", "result": "≈ 0.415 mg"}
    ]},
    {"smiles": "C=CC(=O)N1CCC[C@@H](n2nc(-c3ccc(Oc4ccccc4)cc3)c3c(N)ncnc32)C1", "note": "[ibrutinib]", "values": [
      {"measurement": "mean AUC, fold higher compared with healthy controls", "setting": "[6]; mild hepatic impairment", "result": 2.7, "unit": "fold"},
      {"measurement": "mean AUC, fold higher compared with healthy controls", "setting": "[6]; moderate hepatic impairment", "result": 8.0, "unit": "fold"},
      {"measurement": "mean AUC, fold higher compared with healthy controls", "setting": "[6]; severe hepatic impairment", "result": 9.5, "unit": "fold"}
    ]}
  ]
}
